Compound activity: PubChem, several laboratories
An excerpt weighted towards active compounds, which were near 6.7% of everything screened.
T cruzi repl = T. cruzi replication inhibition; T. cruzi beta-gal in NIH3T3, luminescence, 90 h; inhibition, % (no concentration beside the values); 1.4% of 300,000 active;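 active = mean inhibition across valid replicates above about 55%, limit read from the data; inconclusive = mean below that limit but half or more replicates reach it; inactive = mean below it, under half of replicates reach it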;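 also: signal also drops with host cell toxicity which is not excluded here; 0% = plate median of DMSO wells and 100% = zero luminescence signal; higher percent means less beta-gal luminescence so fewer parasites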
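System – NIH/3T3 host cells with β-galactosidase reporter T. cruzi · Doses – single 50 nL compound addition per well in DMSO · Reagent – 5000 T. cruzi trypomastigotes/well · Medium – Low-serum DMEM with 2% FBS · Timing – ≥90 h infection period, 3 h prior cell attachment · Evaluation – parasite load inhibition, % · Technique – GalScreen luminescence, 60 min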
PREPL inh = inhibits the human prolyl oligopeptidase-like enzyme; 0.68% of 320,000 active; recombinant PREPL, fluorescence polarization activity-based probe; Q4J6C6; inhibition, % at 5.96 µM; in the data active = inhibition above about 43%;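 also: 0% = enzyme with DMSO and 100% = wells lacking enzyme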
Target sequence (Q4J6C6 whole entry, looked up): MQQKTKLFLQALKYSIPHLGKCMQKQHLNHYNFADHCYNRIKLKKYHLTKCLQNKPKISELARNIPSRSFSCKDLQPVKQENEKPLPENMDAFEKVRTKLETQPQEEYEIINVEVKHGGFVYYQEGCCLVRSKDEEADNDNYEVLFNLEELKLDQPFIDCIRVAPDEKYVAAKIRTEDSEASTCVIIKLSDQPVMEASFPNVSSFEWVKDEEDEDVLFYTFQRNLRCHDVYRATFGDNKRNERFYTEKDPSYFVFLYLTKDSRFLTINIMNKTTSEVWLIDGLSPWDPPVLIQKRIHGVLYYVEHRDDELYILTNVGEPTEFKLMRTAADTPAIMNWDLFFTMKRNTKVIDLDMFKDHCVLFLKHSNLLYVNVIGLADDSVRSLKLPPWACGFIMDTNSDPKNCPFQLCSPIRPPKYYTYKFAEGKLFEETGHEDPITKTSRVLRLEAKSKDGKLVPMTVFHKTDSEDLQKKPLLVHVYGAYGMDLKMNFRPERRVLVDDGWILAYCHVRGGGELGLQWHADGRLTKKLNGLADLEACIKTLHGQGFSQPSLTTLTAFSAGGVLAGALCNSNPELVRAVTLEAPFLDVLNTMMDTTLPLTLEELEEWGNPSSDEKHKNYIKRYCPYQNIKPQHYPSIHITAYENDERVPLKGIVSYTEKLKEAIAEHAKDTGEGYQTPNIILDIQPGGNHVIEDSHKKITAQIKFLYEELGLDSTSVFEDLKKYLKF
CHOP inhibitor = inhibitors of CHOP induction in ER stress response | AID 2732 | inhibition, % at 10 µM | 3.8% of 220,000 active | CHO-K1 CHOP-promoter luciferase, tunicamycin-induced, 15-18 h;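 active = compounds that reduced the stress-induced luciferase reporter signal by more than about 70% of percent inhibition, limit read from the data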;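 also: 0% = tunicamycin plus vehicle and 100% = wells without tunicamycin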
CSC inhib = blocks cancer stem cells. inhibition, % at 7.5 µM. AID 2717. 1.1% of 300,000 active. cancer stem cell-like cells viability, luminescence; in the data active = inhibition above about 75%; inconclusive = no clear call, values can overlap the other calls; tested in HMLE shEcad cells
Beta cell apopt = blocks beta cell apoptosis; INS-1E cytokine-induced death, ATP luminescence, 48 h; percent of positive-control rescue, neutral wells zero; protection from apoptosis, % (concentration not given with the values); 0.8% of 300,000 active; AID 435005;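 active = Every replicate reaches about 75%, or at least half do and their mean reaches it too, limit read from the data; inconclusive = At least half of replicates reach the limit but their mean does not; inactive = Under half of replicates reach the limit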;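 also: 0% = cytokine-treated negative control wells and 100% = positive control rescue; higher means more ATP so stronger rescue from cytokine killing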
GRIN3A LBD mod = modulates the human NR3A ligand-binding domain; Tm shift relative to glycine control, % at 25 µM; NR3A LBD differential scanning fluorimetry, Tm shift; 0% = protein alone, 100% = glycine-bound protein; 2.5% of 340,000 active;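 active = melting temperature shift of at least 10% of the positive control shift, at one fixed dose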
* marks the source's active call; other numbers are inactive results; ? = inconclusive; / = no result shown.

SMILES | T cruzi repl | PREPL inh | CHOP inhibitor | CSC inhib | Beta cell apopt | GRIN3A LBD mod
Cc1ccc2nc(NC(=O)c3ccccn3)sc2c1 | 69* | -2 | 97* | 84* | 79* | 0
CCC(C)NC(=O)Nc1ccc(Br)cc1 (stereo unspecified) | 3 | -2 | -9 | 10 | 3 | 1
CCCCP(=O)(CCCC)c1ccccc1C(=O)O | / | 9 | -5 | 3 | -5 | 12*
COc1cc(C2=NOC(C(=O)NCc3ccco3)C2)cc(OC)c1OC (stereo unspecified) | -31 | -3 | / | 65 | 2 | 0
CC(C)(C)NC(=O)CN(C(=O)c1csnn1)c1cccc2c1CCCC2 | -17 | 3 | 5 | -8 | 3 | 0
O=C(O)c1ccc(NC(=S)NC(=O)c2ccc(-c3ccc(Br)cc3)o2)cc1 | 1 | 22 | / | 21 | -2 | -3
CC(C)C[C@H](NC(=O)c1nc[nH]c1C(=O)NC(c1ccccc1)c1ccccc1)C(=O)OC(C)(C)C | 53 | 12 | -38 | 97* | 36 | 0
COc1ccc(CNS(=O)(=O)c2cc3c4c(c2)C(C)C(=O)N4CCC3)cc1 (stereo unspecified) | -2 | 2 | / | 1 | -2 | 4
O=c1cc(N2CCCCC2)c(-c2ccccc2)nn1Cc1ccc(F)cc1 | 55* | -13 | 81* | 40 | 0 | -1
O=C(NC1CCCCC1)c1cc(S(=O)(=O)N2CCCC2)ccc1Cl | -3 | -5 | / | 6 | -2 | 1
C[C@@H]1CC=C[C@H]2[C@H]1C(=O)N(Cc1ccccc1)[C@H]2c1ccc(-c2ccc(N(C)C)cc2)cc1F | 37 | 8 | -3 | 34 | 4 | 1
N#CCSc1nnc(COc2ccc3ccccc3c2)o1 | 2 | 2 | 13 | / | -10 | 15*
Cc1ccc(-c2nnc(-c3cccc(Br)c3)o2)cc1 | -6 | 4 | 5 | 2 | -2 | 0
S=C(c1ccc(-c2cc(Cl)ccc2Cl)o1)N1CCCCC1 | 0 | 15 | 17 | 25 | 4 | 0
CC(C)[C@H](NC(=O)c1ccc(Cl)cc1Cl)C(=O)NNC(=O)c1ccco1 | / | 11 | / | -19 | -4 | 0
CCC(=O)Nc1ccc(Cl)c(NC(=S)NC(=O)COc2ccc(Cl)cc2)c1 | 2 | -1 | 60 | 4 | -4 | 26*
Cc1sc2ncn(CCC(=O)O)c(=O)c2c1C | / | 7 | -10 | -4 | -3 | 0
COc1ccc(NC(=O)c2cnn(-c3ccccc3)c2C)cc1 | -8 | 15 | / | 25 | -3 | -1
COc1cc(NC(=O)c2cccs2)c(C(=O)OCC(=O)c2cc(C)n(-c3ccc(F)cc3)c2C)cc1OC | -16 | 5 | 48 | 44 | -4 | -2
COc1cccc(CN2CCN(Cc3nc(C(C)C)cs3)CC2CCO)c1 (stereo unspecified) | 36 | 3 | 1 | -11 | 1 | -3
Cc1onc(-c2c(Cl)cccc2Cl)c1C(=O)n1nnc2ccccc21 | -29 | -8 | 96* | -5 | 0 | /
COc1ccccc1-c1cc(C(=O)N/N=C/c2sccc2C)c2ccccc2n1 | 13 | 13 | 9 | -17 | 18 | -19
CCCCCCOc1ccc(C(=O)n2cnc(N)n2)cc1 | -7 | 72* | 8 | 4 | -3 | -1
Cc1ccnc(SCCn2c(N3CCC(C)CC3)nc3c2c(=O)[nH]c(=O)n3C)n1 | / | / | 22 | / | / | 13*
O=C(NC1CC(=O)N(c2ccccc2)C1)C1CC1 (stereo unspecified) | -7 | -5 | / | -12 | 4 | -1
SMILES | T cruzi repl | PREPL inh | CHOP inhibitor | CSC inhib | Beta cell apopt | GRIN3A LBD mod
CCOC(=O)Cc1csc(NC(=O)c2ccc(C)c(S(=O)(=O)N3CCOCC3)c2)n1 | / | 7 | / | / | / | -2
CC(C)n1cc(CN2CCN(C)C(CCO)C2)c2ccccc21 (stereo unspecified) | 59* | -2 | / | 8 | -5 | -5
COc1ccc(NC(=O)c2cccs2)cc1 | -21 | 8 | -12 | 11 | 5 | -18
CCN1C(=O)C(CC(=O)Nc2ccc(OC)cc2)N(CCc2ccc(F)cc2)C1=S (stereo unspecified) | 44 | 26 | 29 | 24 | 15 | 5
Cc1ccc(-c2ccc(C(=O)Nc3cccc(F)c3)o2)c2ccccc12 | 2 | 5 | 4 | 20 | -1 | 17*
CCCc1nc(SCC(=O)Nc2cc(Cl)ccc2OC)c2c(=O)n(C)c(=O)n(C)c2n1 | -9 | / | 79* | / | / | /
Cc1ccc(CN2CCN(Cc3cccc4c3OCO4)CC2CCO)cc1 (stereo unspecified) | 90* | 2 | 10 | 21 | 12 | 0
Cc1ccnc2nc(C(=O)OCC(=O)N(CC(C)C)C3CCS(=O)(=O)C3)nn12 (stereo unspecified) | / | 2 | / | / | -5 | 1
N#CC1=C(N)Oc2n[nH]c(-c3cccs3)c2C1c1ccsc1 (stereo unspecified) | -15 | 14 | 30 | -10 | -10 | -3
Cc1ccc(-c2cn3cccc(C)c3n2)cc1 | -1 | / | 52 | / | / | 23*
CCOC(=O)c1cnc2ccc(OCC)cc2c1N1CCN(c2ccccc2OC)CC1 | 57* | 1 | 88* | 34 | 31 | 4
COc1ccc(-n2nc(C(=O)NCC(=O)N3CCCC3)c3ccccc3c2=O)cc1Cl | -7 | 5 | / | -9 | 0 | -1
O=C(CSC1=NS(=O)(=O)c2cc(Cl)ccc2N1)NCc1ccc(F)cc1 | 4 | -8 | / | -3 | / | -2
CCOc1cc(S(=O)(=O)NCCN2CCOCC2)c(C)cc1C | 10 | 2 | -8 | -12 | -11 | 11*
CCCn1c(C)nc2c(c1=O)c1nc3ccccc3nc1n2CCC1=CCCCC1 | 52 | -2 | 89* | 1 | 5 | 2
Cn1c(SCC(=O)Nc2ccc(F)cc2)nc2c([nH]c3ccccc32)c1=O | -26 | 19 | 85* | 15 | 30 | 0
COc1ccccc1OCC(O)COC(N)=O (stereo unspecified) | 0 | 10 | 15 | -13 | -6 | 13*
CCSC1=N/C(=C\c2ccc(C)s2)C(=O)S1 | 3 | 3 | 60 | -15 | -12 | 13*
Cc1cc(N)c2cc(NC(=O)/C=C/c3ccccc3Cl)ccc2n1 | 51 | -35 | -76 | 141* | 109* | 18*
OC(CNCc1ccccc1F)(c1ccc(F)cc1)c1ccc(F)cc1 | 21 | -7 | 75* | 3 | -8 | -1
Cc1c(/C=N\NC(=O)C2COc3ccc(C(C)(C)C)cc3O2)c2ccccc2n1C (stereo unspecified) | 66* | 24 | 76* | / | / | 10*
CCCCN=C1NN=C(c2ccc3c(c2)OCCO3)CS1 | 17 | -2 | -2 | -12 | / | 0
O=C(c1ccc(COc2ccccc2Br)o1)N1N=C(C(F)F)CC1(O)C(F)F (stereo unspecified) | 14 | 7 | 89* | 16 | 5 | 5
COC(=O)c1cccc(-n2nnnc2SCC(=O)Nc2nc3c(s2)CCCC3)c1 | 10 | 12 | 88* | 10 | 6 | -13
Cc1ccc(C(=O)OCC(=O)NCc2cccs2)cc1S(=O)(=O)N1CCOCC1 | -15 | 5 | -2 | -3 | 1 | 0
CCCCCCCCCCCCC/C=C/C(O)C(N)CO (stereo unspecified) | / | / | -11 | / | / | /
